Test results from ChEMBL document CHEMBL2157880, “Synthesis, antimycobacterial and antibacterial activity of ciprofloxacin derivatives containing a N-substituted benzyl moiety” (2012).
Converted amounts (≈) assume the structure as drawn.

What was measured:
Type in all cases: functional
[1] = system: Mycobacterium tuberculosis; test: Antimycobacterial activity against Mycobacterium tuberculosis H37Rv ATCC 27294 by microplate alamar blue assay
Procedure, shortened: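 Microplate Alamar Blue fluorescence assay on strain H37Rv ATCC 27294. MIC was the lowest concentration cutting fluorescence by ≥90% against the mean of replicate bacterium-only controls.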

[2] = system: Staphylococcus aureus; test: Antibacterial activity against Staphylococcus aureus ATCC 2592 after 18 to 24 hrs by NCCLS method
Procedure, shortened: (§1)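 Standard NCCLS (M100-S11) MIC testing against Gram-positive and Gram-negative strains. Plates were incubated at 35 °C for 18–24 h. The MIC was read as the lowest concentration giving complete inhibition of visible bacterial growth.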

[3] = system: Staphylococcus aureus; test: Antibacterial activity against methicillin-sensitive Staphylococcus aureus 10-11 after 18 to 24 hrs by NCCLS method; procedure, shortened: as §1
[4] = system: Staphylococcus aureus; test: Antibacterial activity against methicillin-sensitive Staphylococcus aureus 10-13 after 18 to 24 hrs by NCCLS method; procedure, shortened: as §1
[5] = system: Staphylococcus aureus; test: Antibacterial activity against methicillin-sensitive Staphylococcus aureus 10-14 after 18 to 24 hrs by NCCLS method; procedure, shortened: as §1
[6] = system: Staphylococcus aureus; test: Antibacterial activity against methicillin-resistant Staphylococcus aureus 10-11 after 18 to 24 hrs by NCCLS method
Procedure, shortened: (§2)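 Incubated at 35 °C for 18–24 h under NCCLS (M100-S11) standards. MIC was read as the lowest concentration giving complete inhibition of visible bacterial growth.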

[7] = system: Staphylococcus aureus; test: Antibacterial activity against methicillin-resistant Staphylococcus aureus 10-13 after 18 to 24 hrs by NCCLS method; procedure, shortened: as §2
[8] = system: Staphylococcus aureus; test: Antibacterial activity against methicillin-resistant Staphylococcus aureus 10-15 after 18 to 24 hrs by NCCLS method; procedure, shortened: as §2
[9] = system: Staphylococcus epidermidis; test: Antibacterial activity against methicillin-sensitive Staphylococcus epidermidis 10-11 after 18 to 24 hrs by NCCLS method; procedure, shortened: as §1
[10] = system: Staphylococcus epidermidis; test: Antibacterial activity against methicillin-sensitive Staphylococcus epidermidis 10-15 after 18 to 24 hrs by NCCLS method; procedure, shortened: as §2
[11] = system: Staphylococcus epidermidis; test: Antibacterial activity against methicillin-resistant Staphylococcus epidermidis 10-10 after 18 to 24 hrs by NCCLS method; procedure, shortened: as §2
[12] = system: Staphylococcus epidermidis; test: Antibacterial activity against methicillin-resistant Staphylococcus epidermidis 10-13 after 18 to 24 hrs by NCCLS method; procedure, shortened: as §2
[13] = system: Enterococcus faecalis; test: Antibacterial activity against Enterococcus faecalis 10-5 after 18 to 24 hrs by NCCLS method; procedure, shortened: as §1
[14] = system: Enterococcus faecalis; test: Antibacterial activity against Enterococcus faecalis 10-6 after 18 to 24 hrs by NCCLS method; procedure, shortened: as §1
[15] = system: Enterococcus faecalis; test: Antibacterial activity against Enterococcus faecalis 10-7 after 18 to 24 hrs by NCCLS method; procedure, shortened: as §1
[16] = system: Enterococcus faecium; test: Antibacterial activity against Enterococcus faecium 10-6 after 18 to 24 hrs by NCCLS method; procedure, shortened: as §1
[17] = system: Enterococcus faecium; test: Antibacterial activity against Enterococcus faecium 10-9 after 18 to 24 hrs by NCCLS method; procedure, shortened: as §1
[18] = system: Streptococcus pneumoniae; test: Antibacterial activity against Streptococcus pneumoniae 10-1 after 18 to 24 hrs by NCCLS method; procedure, shortened: as §1
[19] = system: Streptococcus pneumoniae; test: Antibacterial activity against Streptococcus pneumoniae 10-6 after 18 to 24 hrs by NCCLS method; procedure, shortened: as §1
[20] = system: Escherichia coli; test: Antibacterial activity against Escherichia coli ATCC 25922 after 18 to 24 hrs by NCCLS method; procedure, shortened: as §1
[21] = system: Escherichia coli; test: Antibacterial activity against Escherichia coli 10-1 after 18 to 24 hrs by NCCLS method; procedure, shortened: as §1
[22] = system: Escherichia coli; test: Antibacterial activity against Escherichia coli 10-2 after 18 to 24 hrs by NCCLS method; procedure, shortened: as §1
[23] = system: Escherichia coli; test: Antibacterial activity against Escherichia coli 10-3 after 18 to 24 hrs by NCCLS method; procedure, shortened: as §1
[24] = system: Escherichia coli; test: Antibacterial activity against extended spectrum beta-lactamases producing Escherichia coli 10-2 after 18 to 24 hrs by NCCLS method; procedure, shortened: as §1
[25] = system: Escherichia coli; test: Antibacterial activity against extended spectrum beta-lactamases producing Escherichia coli 10-3 after 18 to 24 hrs by NCCLS method; procedure, shortened: as §1
[26] = system: Escherichia coli; test: Antibacterial activity against extended spectrum beta-lactamases producing Escherichia coli 10-4 after 18 to 24 hrs by NCCLS method; procedure, shortened: as §1
[27] = system: Klebsiella pneumoniae; test: Antibacterial activity against Klebsiella pneumoniae 10-2 after 18 to 24 hrs by NCCLS method; procedure, shortened: as §1
[28] = system: Klebsiella pneumoniae; test: Antibacterial activity against Klebsiella pneumoniae 10-3 after 18 to 24 hrs by NCCLS method; procedure, shortened: as §1
[29] = system: Klebsiella pneumoniae; test: Antibacterial activity against Klebsiella pneumoniae 10-4 after 18 to 24 hrs by NCCLS method; procedure, shortened: as §1
[30] = system: Klebsiella pneumoniae; test: Antibacterial activity against extended spectrum beta-lactamases producing Klebsiella pneumoniae 10-1 after 18 to 24 hrs by NCCLS method; procedure, shortened: as §1
[31] = system: Klebsiella pneumoniae; test: Antibacterial activity against extended spectrum beta-lactamases producing Klebsiella pneumoniae 10-2 after 18 to 24 hrs by NCCLS method; procedure, shortened: as §1
[32] = system: Klebsiella pneumoniae; test: Antibacterial activity against extended spectrum beta-lactamases producing Klebsiella pneumoniae 10-3 after 18 to 24 hrs by NCCLS method; procedure, shortened: as §1
[33] = system: Pseudomonas aeruginosa; test: Antibacterial activity against Pseudomonas aeruginosa 10-5 after 18 to 24 hrs by NCCLS method; procedure, shortened: as §1
[34] = system: Pseudomonas aeruginosa; test: Antibacterial activity against Pseudomonas aeruginosa 10-9 after 18 to 24 hrs by NCCLS method; procedure, shortened: as §1
[35] = system: Pseudomonas aeruginosa; test: Antibacterial activity against Pseudomonas aeruginosa 10-12 after 18 to 24 hrs by NCCLS method; procedure, shortened: as §1
[36] = system: Pseudomonas aeruginosa; test: Antibacterial activity against Pseudomonas aeruginosa 10-15 after 18 to 24 hrs by NCCLS method; procedure, shortened: as §1
[37] = system: Pseudomonas aeruginosa; test: Antibacterial activity against Pseudomonas aeruginosa 10-18 after 18 to 24 hrs by NCCLS method; procedure, shortened: as §1
[38] = system: Pseudomonas aeruginosa; test: Antibacterial activity against Pseudomonas aeruginosa 10-20 after 18 to 24 hrs by NCCLS method; procedure, shortened: as §1

SMILES | MIC [1] | MIC [2] | MIC [3] | MIC [4] | MIC [5] | MIC [6] | MIC [7] | MIC [8] | MIC [9] | MIC [10] | MIC [11] | MIC [12] | MIC [13] | MIC [14] | MIC [15] | MIC [16] | MIC [17] | MIC [18] | MIC [19] | MIC [20] | further results
O=C(O)c1cn(C2CC2)c2cc(N3CCN(Cc4ccc(OCc5ccccc5)cc4)CC3)c(F)cc2c1=O | 32 µg/mL (≈ 60.7 µM) | 4 µg/mL (≈ 7.58 µM) | 0.25 µg/mL (≈ 0.474 µM) | 0.5 µg/mL (≈ 0.948 µM) | 0.5 µg/mL (≈ 0.948 µM) | 32 µg/mL (≈ 60.7 µM) | 128 µg/mL (≈ 243 µM) | 128 µg/mL (≈ 243 µM) | 1 µg/mL (≈ 1.9 µM) | 32 µg/mL (≈ 60.7 µM) | 16 µg/mL (≈ 30.3 µM) | 32 µg/mL (≈ 60.7 µM) | 8 µg/mL (≈ 15.2 µM) | 64 µg/mL (≈ 121 µM) | 32 µg/mL (≈ 60.7 µM) | 8 µg/mL (≈ 15.2 µM) | 32 µg/mL (≈ 60.7 µM) | 8 µg/mL (≈ 15.2 µM) | 32 µg/mL (≈ 60.7 µM) | 1 µg/mL (≈ 1.9 µM) | MIC [21]: > 128 µg/mL; MIC [22]: 32 µg/mL (≈ 60.7 µM); MIC [23]: > 128 µg/mL; MIC [24]: > 128 µg/mL; MIC [25]: > 128 µg/mL; MIC [26]: > 128 µg/mL; MIC [27]: > 128 µg/mL; MIC [28]: 32 µg/mL (≈ 60.7 µM); MIC [29]: > 128 µg/mL; MIC [30]: > 128 µg/mL; MIC [31]: > 128 µg/mL; MIC [32]: > 128 µg/mL; MIC [33]: 16 µg/mL (≈ 30.3 µM); MIC [34]: 32 µg/mL (≈ 60.7 µM); MIC [35]: 32 µg/mL (≈ 60.7 µM); MIC [36]: 128 µg/mL (≈ 243 µM); MIC [37]: 64 µg/mL (≈ 121 µM); MIC [38]: 32 µg/mL (≈ 60.7 µM)
COc1cc(Br)c(CN2CCN(c3cc4c(cc3F)c(=O)c(C(=O)O)cn4C3CC3)CC2)cc1OC | > 32 µg/mL | 2 µg/mL (≈ 3.57 µM) | 4 µg/mL (≈ 7.14 µM) | 4 µg/mL (≈ 7.14 µM) | 4 µg/mL (≈ 7.14 µM) | 32 µg/mL (≈ 57.1 µM) | 32 µg/mL (≈ 57.1 µM) | 32 µg/mL (≈ 57.1 µM) | 8 µg/mL (≈ 14.3 µM) | > 128 µg/mL | > 128 µg/mL | 32 µg/mL (≈ 57.1 µM) | > 128 µg/mL | > 128 µg/mL | > 128 µg/mL | 8 µg/mL (≈ 14.3 µM) | > 128 µg/mL | 8 µg/mL (≈ 14.3 µM) | > 128 µg/mL | 0.25 µg/mL (≈ 0.446 µM) | MIC [21]: > 128 µg/mL; MIC [22]: > 128 µg/mL; MIC [23]: > 128 µg/mL; MIC [24]: > 128 µg/mL; MIC [25]: > 128 µg/mL; MIC [26]: > 128 µg/mL; MIC [27]: > 128 µg/mL; MIC [28]: 8 µg/mL (≈ 14.3 µM); MIC [29]: > 128 µg/mL; MIC [30]: > 128 µg/mL; MIC [31]: > 128 µg/mL; MIC [32]: > 128 µg/mL; MIC [33]: 8 µg/mL (≈ 14.3 µM); MIC [34]: 8 µg/mL (≈ 14.3 µM); MIC [35]: 8 µg/mL (≈ 14.3 µM); MIC [36]: 16 µg/mL (≈ 28.6 µM); MIC [37]: 8 µg/mL (≈ 14.3 µM); MIC [38]: 16 µg/mL (≈ 28.6 µM)
